Reference: ChEMBL document CHEMBL3272300, “Mapping the dopamine receptor. 1. Features derived from modifications in ring E of the neuroleptic butaclamol” (J Med Chem, 1979)
Calls of active or inactive are those of the source. The calls are words filed in the database; no cut-off is given here.

Columns and labels:
Rattus norvegicus [1] = assay: Behavioral effect in Sprague-Dawley rat assessed as inhibition of d-amphetamine-induced stereotyped behaviour at 20 mg/kg, ip administered 15 mins post challenge measured every 15 mins for 4 hrs post challenge; assay type: functional, organism-based; parameters: dose 20 mg/kg
Outline: (§1)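 Rats (160–180 g), groups of four or more, given d-amphetamine 10 mg/kg ip, then graded ip doses of test agent or vehicle 15 min later; highest dose 20 mg/kg. Behaviour scored 0 (normal), 1 (excited), 2 (stereotyped) every 15 min for 4 h after amphetamine. MED = lowest dose antagonizing all amphetamine behavioural effects over the 4-h period.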

Rattus norvegicus [2] = assay: Behavioral effect in ip dosed Sprague-Dawley rat assessed as reduction in conditioned avoidance response compound administered 30 mins prior testing; assay type: functional
Outline: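 Morpurgo discrimination box: trained rats (250–400 g) must leave start chamber for lighted exit within 10 s or get shock. Two-trial control session before dosing; graded ip doses to groups of six or more; ten trials run 30 min post-injection. Avoidance failures expressed as percent of trials; ED50 = dose giving 50% failure.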

Rattus norvegicus [3] = assay: Behavioral effect in ip dosed Sprague-Dawley rat assessed as inhibition of d-amphetamine-induced stereotyped behaviour compound administered 15 mins post challenge measured every 15 mins for 4 hrs post challenge; assay type: functional; conditions: read-out: MED; outline: as §1
Mus musculus = assay: Inhibition of isolation-induced fighting behaviour in ip dosed Swiss albino mouse measured after 30 mins to 3 hrs; assay type: functional
Outline: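 Albino mice (14–16 g) isolated 4–5 weeks; pairs showing maximal fighting in a morning control session were dosed ip and retested at 30 min and 3 h in 5-min observations. All-or-none: effective if no fighting episode; ED50 = dose abolishing fighting in 50% of pairs, by Litchfield–Wilcoxon.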

Rattus norvegicus [4] = assay: Inhibition of epinephrine-induced mortality in ip dosed Sprague-Dawley rat compound administered 1 hr prior challenge measured over 24 hrs; assay type: functional
Outline: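 Groups of six or more rats (220–225 g) given graded ip doses; 1 h later epinephrine bitartrate 0.25 mg/kg iv, a dose lethal to untreated rats. Deaths recorded over 24 h. Protective ED50 (dose protecting 50% of rats from lethality) calculated by Litchfield–Wilcoxon method.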

Rattus norvegicus [5] = assay: Induction of catalepsy in Sprague-Dawley rat at 5 mg/kg, ip measured after 1 to 24 hrs; assay type: organism-based; parameters: dose 5 mg/kg, route intraperitoneal; conditions: in vivo
Outline: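 Rats (160–180 g), six per group, dosed ip at 5 mg/kg. Catalepsy scored at 1, 2, 4, 6 and 24 h by Wirth stages III and IV; highest mean cataleptic score given as percent of maximum attainable score.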

Row | SMILES | Activity (Rattus norvegicus [1]) | ED50 (Rattus norvegicus [2]) [mg/kg] | minimal effective dose (Rattus norvegicus [3]) [mg/kg] | ED50 (Mus musculus) [mg/kg] | ED50 (Rattus norvegicus [4]) [mg/kg] | Activity (Rattus norvegicus [5]) [%]
1 | CC(C)(C)C1CCN2C[C@H]3c4ccccc4CCc4cccc(c43)[C@@H]2C1 (some centres not stated) | inactive | 0.8 | 0.62 | 2.1 | 19 | 93
2 | c1ccc2c(c1)CCc1cccc3c1[C@H]2CN1CCCC[C@@H]31 | inactive |  |  |  |  | 
3 | CC(C)(C)C1CCN2C[C@H]3c4ccccc4CCc4cccc(c43)[C@H]2C1 (relative stereo) | inactive |  |  |  |  | 
4 | CC(C)(C)[C@@]1(O)CC[C@@H]2c3cccc4c3[C@@H](CN2C1)c1ccccc1CC4 (relative stereo) | inactive |  |  |  |  | 
5 | CC(C)(C)[C@]1(O)CC[C@H]2c3cccc4c3[C@@H](CN2C1)c1ccccc1CC4 (relative stereo) | inactive |  |  |  |  | 
6 | O[C@H]1CCN2C[C@H]3c4ccccc4CCc4cccc(c43)[C@@H]2C1 (relative stereo) | inactive |  |  |  |  | 
7 | c1ccc2c(c1)CCc1cccc3c1[C@H]2CN1CCC2(C[C@@H]31)OCCO2 (relative stereo) | inactive |  |  |  |  | 
8 | CC(C)(C)[C@]1(O)CCN2C[C@H]3c4ccccc4CCc4cccc(c43)[C@@H]2C1 [BUTACLAMOL] |  | 0.64 | 0.62 | 1.9 | 15 | 60
